How the values were obtained:
[1] = Apparent clearance in human liver microsomes; assay type: ADME, Microsome; conditions: read-out: CLH(app)
Rattus norvegicus [2] = test: AUC in rat at 5 mg/kg, po; assay type: ADME, organism-based, Plasma; design: dose 5 mg/kg, route oral; conditions: in vivo
How it was run: (§1)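 Rat PK. Oral dose 5 mg/kg given in 0.5% methylcellulose. Cmax and AUC are reported as free drug concentrations. Bioavailability is taken relative to a 1 mg/kg intravenous dose.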

Rattus norvegicus [3] = test: Oral bioavailability in rat at 5 mg/kg; assay type: ADME, organism-based; conditions: in vivo; how it was run: as §1
[4] = Volume of distribution at steady state in rat at 1 mg/kg, iv; assay type: ADME, organism-based; design: dose 1 mg/kg, route intravenous; conditions: in vivo, read-out: Vdss
How it was run: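 Rat, single intravenous dose of 1 mg/kg. Steady-state volume of distribution comes from the plasma profile.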

[5] = Cmax in rat at 5 mg/kg, po; assay type: ADME, organism-based; design: dose 5 mg/kg, route oral; conditions: in vivo; how it was run: as §1
[6] = Half life in rat; assay type: ADME, organism-based; conditions: in vivo; how it was run: as §1
[7] = Metabolic stability in human liver microsomes assessed as compound remaining after 1 hr; assay type: ADME, Microsome; conditions: read-out: Stability
How it was run: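 Human liver microsomes incubated with compound for 1 h. Read-out is percent of parent remaining.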

[8] = Lipophilicity, log D of the compound; assay type: physicochemical; conditions: octanol/water

Compound | CLint scaled [1] | further results
Nc1ncnc2c1C(=O)N(c1ccc([C@H]3CC[C@H](Cc4nnn[nH]4)CC3)cc1)CCO2 | < 8 mL/min/kg | 
Nc1ncnc2c1C(=O)N(c1ccc(C3CCN(C(=O)[C@H]4CC[C@@H](O)CC4)CC3)cc1)CCO2 | < 8 mL/min/kg | 
Nc1ncnc2c1C(=O)N(c1ccc([C@H]3CC[C@H](CC(=O)N4CC(O)C4)CC3)cc1)CCO2 | < 8 mL/min/kg | 
CN(CC(=O)O)C(=O)C[C@H]1CC[C@H](c2ccc(N3CCOc4ncnc(N)c4C3=O)cc2)CC1 | < 8 mL/min/kg | 
Cc1nc(N)c2c(n1)OCCN(c1ccc([C@H]3CC[C@H](CC(=O)O)CC3)cc1)C2=O | < 8 mL/min/kg | 
CC(C)C(=O)N1CCC(c2ccc(N3CCOc4ncnc(N)c4C3=O)cc2)CC1 | 11 mL/min/kg | 
Nc1ncnc2c1C(=O)N(c1ccc([C@H]3CC[C@H](CC(=O)N4CCOCC4)CC3)cc1)CCO2 | < 8 mL/min/kg | AUC (Rattus norvegicus [2]): 838 ng·h/mL; F (Rattus norvegicus [3]): 77%; Vd [4]: 1.2 L/kg; Cmax [5]: 425 ng/mL; half-life [6]: 2 h
CN1CCN(C(=O)C[C@H]2CC[C@H](c3ccc(N4CCOc5ncnc(N)c5C4=O)cc3)CC2)CC1=O | 9 mL/min/kg | 
Nc1ncnc2c1C(=O)N(c1ccc([C@H]3CC[C@H](CCC(=O)O)CC3)cc1)CCO2 | < 8 mL/min/kg | 
CC(C)[C@H](CO)NC(=O)C[C@H]1CC[C@H](c2ccc(N3CCOc4ncnc(N)c4C3=O)cc2)CC1 | < 8 mL/min/kg | 
NC(=O)C[C@H]1CC[C@H](c2ccc(N3CCOc4ncnc(N)c4C3=O)cc2)CC1 | < 8 mL/min/kg | AUC (Rattus norvegicus [2]): 810 ng·h/mL; F (Rattus norvegicus [3]): 88%; Vd [4]: 1.6 L/kg; Cmax [5]: 273 ng/mL; half-life [6]: 4.3 h
Nc1ncnc2c1C(=O)N(c1ccc([C@H]3CC[C@H](CC(=O)N4CCCC4)CC3)cc1)CCO2 | 15 mL/min/kg | 
Cc1noc(CC[C@H]2CC[C@H](c3ccc(N4CCOc5ncnc(N)c5C4=O)cc3)CC2)n1 | 82 mL/min/kg | 
Nc1ccnc2c1C(=O)N(c1ccc([C@H]3CC[C@H](CC(=O)O)CC3)cc1)CCO2 | 8.4 mL/min/kg | 
N#CC[C@H]1CC[C@H](c2ccc(N3CCOc4ncnc(N)c4C3=O)cc2)CC1 | < 8 mL/min/kg | AUC (Rattus norvegicus [2]): 801 ng·h/mL; F (Rattus norvegicus [3]): 85%; Vd [4]: 2 L/kg; Cmax [5]: 174 ng/mL; half-life [6]: 3.1 h
Nc1ncnc2c1C(=O)N(c1ccc([C@H]3CC[C@H](CC(=O)NC4CCCC4)CC3)cc1)CCO2 | 39 mL/min/kg | 
Nc1ncnc2c1C(=O)N(c1ccc(C3CCN(C(=O)C4CCOCC4)CC3)cc1)CCO2 | < 8 mL/min/kg | 
Nc1ncnc2c1C(=O)N(c1ccc(C3CCN(C(=O)C4CCCCC4)CC3)cc1)CCO2 | 41 mL/min/kg | 

Compound | CLint scaled [1] | further results
Nc1ncnc2c1C(=O)N(c1ccc(C3CCN(C(=O)c4ccno4)CC3)cc1)CCO2 | 13 mL/min/kg | 
Nc1ncnc2c1C(=O)N(c1ccc(C3CCN(C(=O)c4cnon4)CC3)cc1)CCO2 | < 8 mL/min/kg | 
Cc1nnc(C[C@H]2CC[C@H](c3ccc(N4CCOc5ncnc(N)c5C4=O)cc3)CC2)n1C | < 8 mL/min/kg | 
COC1CCN(C(=O)C[C@H]2CC[C@H](c3ccc(N4CCOc5ncnc(N)c5C4=O)cc3)CC2)CC1 | 107 mL/min/kg | 
Cc1nnc(C[C@H]2CC[C@H](c3ccc(N4CCOc5ncnc(N)c5C4=O)cc3)CC2)o1 | < 8 mL/min/kg | 
Nc1ncnc2c1C(=O)N(c1ccc([C@H]3CC[C@H](CC(=O)O)CC3)cc1)CCO2 [PF-04620110] | < 8 mL/min/kg | AUC (Rattus norvegicus [2]): 565 ng·h/mL; remaining at 1 h [7]: 93%; Vd [4]: 1.8 L/kg; Cmax [5]: 225 ng/mL; half-life [6]: 7.3 h
Cc1noc(C[C@H]2CC[C@H](c3ccc(N4CCOc5ncnc(N)c5C4=O)cc3)CC2)n1 | < 8 mL/min/kg | AUC (Rattus norvegicus [2]): 727 ng·h/mL; F (Rattus norvegicus [3]): 53%; Vd [4]: 1.2 L/kg; logD [8]: 2.3; Cmax [5]: 118 ng/mL; half-life [6]: 2.7 h
Nc1ncnc2c1C(=O)N(c1ccc(C3CCN(C(=O)c4ccon4)CC3)cc1)CCO2 | 12 mL/min/kg | 
CC(C)(N)C[C@H]1CC[C@H](c2ccc(N3CCOc4ncnc(N)c4C3=O)cc2)CC1 | 12 mL/min/kg | 
Cc1nnc(C[C@H]2CC[C@H](c3ccc(N4CCOc5ncnc(N)c5C4=O)cc3)CC2)s1 | < 8 mL/min/kg | 
Nc1ncnc2c1C(=O)N(c1ccc(C3CCN(C(=O)c4ccccc4)CC3)cc1)CCO2 | < 8 mL/min/kg | 
CC(C)(O)C[C@H]1CC[C@H](c2ccc(N3CCOc4ncnc(N)c4C3=O)cc2)CC1 | < 8 mL/min/kg | AUC (Rattus norvegicus [2]): 1260 ng·h/mL; F (Rattus norvegicus [3]): 100%; Vd [4]: 1.3 L/kg; Cmax [5]: 171 ng/mL; half-life [6]: 2.6 h
CC(=O)N1CCC(c2ccc(N3CCOc4ncnc(N)c4C3=O)cc2)CC1 | < 8 mL/min/kg | 
Cc1nnc(C[C@H]2CC[C@H](c3ccc(N4CCOc5ncnc(N)c5C4=O)cc3)CC2)[nH]1 | < 8 mL/min/kg | 
CCNC(=O)C[C@H]1CC[C@H](c2ccc(N3CCOc4ncnc(N)c4C3=O)cc2)CC1 | < 8 mL/min/kg | 
Nc1ncnc2c1CN(c1ccc([C@H]3CC[C@H](CCO)CC3)cc1)CCO2 | 11 mL/min/kg | 
Nc1ncnc2c1C(=O)N(c1ccc([C@H]3CC[C@H](CC(=O)N4CC[C@@H](O)C4)CC3)cc1)CCO2 | < 8 mL/min/kg | 

— ChEMBL document CHEMBL2412975 (Bioorg Med Chem, 2013)
